What was measured:
Assay type in all cases: functional
[1] = tested on: Earias vittella; experiment: Antifeedant activity against third-instar larval stage of Earias vitella assessed as decrease in diet consumption at 0.5 ug/cm3 administered through artificial diet containing Abelmoschus esculentus seed powder after 24 hr relative to acetone-treated control; parameters: scale not given: the % may be the effect or the level left
In short: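 Artificial diet was modified Klein medium with bhendi (Abelmoschus esculentus) seed powder in place of alfalfa. Compound in acetone was mixed into bhendi meal 12 h before diet preparation so the solvent evaporated. One 3 g diet cube was given to five freshly molted third-instar larvae in a muslin-covered container. After 24 h the cubes were weighed. %AF = 100 − (treated/control)×100.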

[2] = tested on: Spodoptera litura; experiment: Insecticidal activity against adult Spodoptera litura in compound-treated castor leaves assessed as adult emergence at 0.5 ug/cm2 relative to control
[3] = tested on: Earias vittella; experiment: Insecticidal activity against pupal stage of Earias vitella assessed as pupal duration time at 0.5 ug/cm3 administered through artificial diet containing Abelmoschus esculentus seed powder (reference value: 6.4 +/- 0.21 days)
[4] = tested on: Spodoptera litura; experiment: Insecticidal activity against pupal stage of Spodoptera litura in compound-treated castor leaves assessed as pupal duration time at 0.5 ug/cm2 (reference value: 9.2 +/- 0.74 days)
[5] = tested on: Spodoptera litura; experiment: Insecticidal activity against third-instar larval stage of Spodoptera litura in compound-treated castor leaves assessed as total larval duration time at 0.5 ug/cm2 (reference value: 12.4 +/- 0.48 days)
[6] = tested on: Spodoptera litura; experiment: Antifeedant activity against third-instar larval stage of Spodoptera litura in compound-treated castor leaves assessed as decrease in diet consumption at 0.5 ug/cm2 after 24 hr by no-choice leaf disk assay relative to acetone-treated control; parameters: scale not given: the % may be the effect or the level left
In short: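 Larvae were reared on castor leaves at 25 ± 2 °C. In a no-choice test, compound in acetone was painted on the abaxial side of castor leaf disks and air-dried. Five freshly molted third-instar larvae, starved 4 h, were placed per Petri dish with wet cotton. There were five replicates. After 24 h, consumed leaf area was read on a leaf area meter. %AF = 100 − (treated/control)×100.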

[7] = tested on: Earias vittella; experiment: Insecticidal activity against male adult Earias vitella assessed as adult longevity time at 0.5 ug/cm3 administered through artificial diet containing Abelmoschus esculentus seed powder (reference value: 8.2 +/- 0.4 days)
[8] = tested on: Earias vittella; experiment: Insecticidal activity against third-instar larval stage of Earias vitella assessed as total larval duration time at 0.5 ug/cm3 administered through artificial diet containing Abelmoschus esculentus seed powder (reference value: 8.2 +/- 0.48 days)
[9] = tested on: Earias vittella; experiment: Insecticidal activity against adult Earias vitella assessed as adult deformity at 0.5 ug/cm3 administered through artificial diet containing Abelmoschus esculentus seed powder (reference value: 4%)
[10] = tested on: Earias vittella; experiment: Insecticidal activity against female adult Earias vitella assessed as adult longevity time at 0.5 ug/cm3 administered through artificial diet containing Abelmoschus esculentus seed powder (reference value: 8.6 +/- 0.48 days)
[11] = tested on: Spodoptera litura; experiment: Insecticidal activity against pupal stage of Spodoptera litura in compound-treated castor leaves assessed as pupal weight at 0.5 ug/cm2 (reference value: 302.4 +/- 5.9 mg)
[12] = tested on: Spodoptera litura; experiment: Insecticidal activity against female adult Spodoptera litura in compound-treated castor leaves assessed as adult longevity time at 0.5 ug/cm2 (reference value: 10 +/- 0.63 days)
[13] = tested on: Earias vittella; experiment: Insecticidal activity against pupal stage of Earias vitella assessed as pupal weight at 0.5 ug/cm3 administered through artificial diet containing Abelmoschus esculentus seed powder (reference value: 88.2 +/- 4.01 mg)
[14] = tested on: Spodoptera litura; experiment: Insecticidal activity against third-instar larval stage of Spodoptera litura in compound-treated castor leaves assessed as larval mortality at 0.5 ug/cm2 relative to control
[15] = tested on: Earias vittella; experiment: Insecticidal activity against pupal stage of Earias vitella assessed as pupal mortality at 0.5 ug/cm3 administered through artificial diet containing Abelmoschus esculentus seed powder (reference value: 8%)
[16] = tested on: Earias vittella; experiment: Insecticidal activity against third-instar larval stage of Earias vitella assessed as larval mortality at 0.5 ug/cm3 administered through artificial diet containing Abelmoschus esculentus seed powder (reference value: 4%)
[17] = tested on: Spodoptera litura; experiment: Insecticidal activity against adult Spodoptera litura in compound-treated castor leaves assessed as adult deformity at 0.5 ug/cm2 relative to control
[18] = tested on: Earias vittella; experiment: Insecticidal activity against adult Earias vitella assessed as adult emergence at 0.5 ug/cm3 administered through artificial diet containing Abelmoschus esculentus seed powder (reference value: 88%)
[19] = tested on: Spodoptera litura; experiment: Insecticidal activity against male adult Spodoptera litura in compound-treated castor leaves assessed as adult longevity time at 0.5 ug/cm2 (reference value: 9.4 +/- 0.48 days)
[20] = tested on: Spodoptera litura; experiment: Insecticidal activity against pupal stage of Spodoptera litura in compound-treated castor leaves assessed as pupal mortality at 0.5 ug/cm2 relative to control

SMILES: C/C=C(\C)C(=O)O[C@H]1C[C@@H](OC(C)=O)[C@@]2(C(=O)OC)CO[C@H]3[C@@H](O)[C@@](C)([C@]45O[C@@]4(C)[C@@H]4C[C@H]5O[C@@H]5OC=C[C@@]54O)[C@H]4[C@]1(CO[C@]4(O)C(=O)OC)[C@@H]32 [AZADIRACHTIN A]
- Activity [1]: 79.2%
- Activity [2]: 42.8%
- Time [3]: 8.4 days
- Time [4]: 11 days
- Time [5]: 13.9 days
- Activity [6]: 79.2%
- Time [7]: 6.6 days
- Time [8]: 11 days
- Activity [9]: 25%
- Time [10]: 6.8 days
- Activity [11]: 247.2 mg
- Time [12]: 7 days
- Activity [13]: 59.2 mg
- mortality at 0.5 µg/cm2 [14]: 78%
- mortality [15]: 37.5%
- mortality [16]: 68%
- Activity [17]: 28.5%
- Activity [18]: 37%
- Time [19]: 7.2 days
- mortality at 0.5 µg/cm2 [20]: 28%
